ChEMBL document CHEMBL2417369, “Synthesis and evaluation of heteroaryl substituted diazaspirocycles as scaffolds to probe the ATP-binding site of protein kinases” (Bioorg Med Chem, 2013)
pIC50: −log10 of the molar value.

Experiments:
[1] = biological target: Glycogen synthase kinase-3 beta (Homo sapiens, UniProt P49841); assay: Inhibition of GSK3beta (unknown origin) by microfluidic mobility shift assay
[2] = biological target: RAC-alpha serine/threonine-protein kinase (Homo sapiens, UniProt P31749); assay: Inhibition of AKT1 (unknown origin) by microfluidic mobility shift assay
[3] = biological target: RAC-beta serine/threonine-protein kinase (Homo sapiens, UniProt P31751); assay: Inhibition of AKT2 (unknown origin) by microfluidic mobility shift assay
RAC-beta serine/threonine-protein kinase, sequence (P31751 whole entry): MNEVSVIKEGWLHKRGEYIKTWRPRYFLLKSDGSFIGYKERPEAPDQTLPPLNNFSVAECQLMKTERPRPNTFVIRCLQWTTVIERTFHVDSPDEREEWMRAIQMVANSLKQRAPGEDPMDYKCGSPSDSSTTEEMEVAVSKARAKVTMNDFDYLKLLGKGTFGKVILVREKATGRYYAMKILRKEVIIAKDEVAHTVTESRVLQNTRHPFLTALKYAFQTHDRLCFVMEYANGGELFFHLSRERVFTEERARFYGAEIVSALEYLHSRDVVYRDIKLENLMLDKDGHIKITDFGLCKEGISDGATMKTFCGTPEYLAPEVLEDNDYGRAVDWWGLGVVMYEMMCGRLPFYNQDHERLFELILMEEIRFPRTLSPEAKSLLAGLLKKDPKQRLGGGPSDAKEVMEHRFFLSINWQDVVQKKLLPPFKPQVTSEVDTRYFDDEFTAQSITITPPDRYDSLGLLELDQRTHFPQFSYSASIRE

[4] = biological target: Proto-oncogene tyrosine-protein kinase Src (Homo sapiens, UniProt P12931); assay: Inhibition of SRC (unknown origin) by microfluidic mobility shift assay
Proto-oncogene tyrosine-protein kinase Src, sequence (P12931 2-536 limits assumed): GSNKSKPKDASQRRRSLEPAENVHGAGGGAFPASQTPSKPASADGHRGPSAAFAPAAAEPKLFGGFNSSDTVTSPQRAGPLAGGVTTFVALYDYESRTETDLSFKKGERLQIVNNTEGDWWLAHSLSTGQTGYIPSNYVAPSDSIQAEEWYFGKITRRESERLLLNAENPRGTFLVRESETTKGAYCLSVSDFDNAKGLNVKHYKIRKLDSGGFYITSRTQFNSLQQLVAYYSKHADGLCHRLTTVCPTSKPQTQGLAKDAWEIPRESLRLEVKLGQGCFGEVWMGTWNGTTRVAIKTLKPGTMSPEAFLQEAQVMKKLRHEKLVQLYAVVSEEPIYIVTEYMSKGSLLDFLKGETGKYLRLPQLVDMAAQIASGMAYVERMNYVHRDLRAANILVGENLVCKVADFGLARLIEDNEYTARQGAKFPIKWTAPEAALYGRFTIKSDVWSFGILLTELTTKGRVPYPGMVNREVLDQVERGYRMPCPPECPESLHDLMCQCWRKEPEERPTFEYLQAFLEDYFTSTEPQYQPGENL

[5] = biological target: Ribosomal protein S6 kinase alpha-1 (Homo sapiens, UniProt Q15418); assay: Inhibition of RSK1 (unknown origin) by microfluidic mobility shift assay
[6] = biological target: Tyrosine-protein kinase Lyn (Homo sapiens, UniProt P07948); assay: Inhibition of LYN (unknown origin) by microfluidic mobility shift assay
[7] = biological target: Serine/threonine-protein kinase Chk2 (Homo sapiens, UniProt O96017); assay: Inhibition of CHK2 (unknown origin) by microfluidic mobility shift assay
[8] = biological target: Tyrosine-protein kinase ABL1 (Homo sapiens, UniProt P00519); assay: Inhibition of ABL (unknown origin) by microfluidic mobility shift assay
Tyrosine-protein kinase ABL1, sequence (P00519 whole entry): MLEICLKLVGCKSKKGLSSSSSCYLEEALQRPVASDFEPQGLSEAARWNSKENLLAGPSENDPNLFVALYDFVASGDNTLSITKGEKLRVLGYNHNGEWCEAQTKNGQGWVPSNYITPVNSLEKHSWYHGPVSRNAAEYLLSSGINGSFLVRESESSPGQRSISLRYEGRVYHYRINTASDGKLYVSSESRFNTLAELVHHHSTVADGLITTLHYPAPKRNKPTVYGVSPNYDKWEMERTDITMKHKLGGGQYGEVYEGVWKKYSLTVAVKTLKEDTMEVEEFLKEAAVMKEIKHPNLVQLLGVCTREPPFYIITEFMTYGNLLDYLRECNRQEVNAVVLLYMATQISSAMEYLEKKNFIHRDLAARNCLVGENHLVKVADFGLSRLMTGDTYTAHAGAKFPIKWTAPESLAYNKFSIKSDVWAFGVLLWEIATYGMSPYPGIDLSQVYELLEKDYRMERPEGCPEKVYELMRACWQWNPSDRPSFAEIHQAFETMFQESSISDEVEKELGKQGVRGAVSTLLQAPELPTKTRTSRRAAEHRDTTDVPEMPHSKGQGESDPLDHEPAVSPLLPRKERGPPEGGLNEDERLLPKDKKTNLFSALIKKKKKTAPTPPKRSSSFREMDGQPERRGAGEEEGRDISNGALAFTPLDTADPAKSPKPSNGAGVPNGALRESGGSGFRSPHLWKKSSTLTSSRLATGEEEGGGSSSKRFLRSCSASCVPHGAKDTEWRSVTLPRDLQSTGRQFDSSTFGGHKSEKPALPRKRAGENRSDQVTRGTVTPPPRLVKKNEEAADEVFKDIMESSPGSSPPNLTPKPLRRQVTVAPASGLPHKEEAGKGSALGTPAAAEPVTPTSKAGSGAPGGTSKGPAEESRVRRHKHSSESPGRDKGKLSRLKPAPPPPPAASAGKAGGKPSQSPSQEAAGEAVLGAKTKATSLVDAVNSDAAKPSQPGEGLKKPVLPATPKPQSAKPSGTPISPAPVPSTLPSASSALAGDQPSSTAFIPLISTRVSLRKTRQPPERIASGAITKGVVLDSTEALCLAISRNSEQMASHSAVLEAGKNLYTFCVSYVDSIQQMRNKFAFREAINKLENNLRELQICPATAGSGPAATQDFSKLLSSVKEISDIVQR

[9] = biological target: Tyrosine-protein kinase Fyn (Homo sapiens, UniProt P06241); assay: Inhibition of FYN (unknown origin) by microfluidic mobility shift assay
[10] = biological target: Casein kinase I isoform delta (Homo sapiens, UniProt P48730); assay: Inhibition of CK1delta (unknown origin) by microfluidic mobility shift assay
Casein kinase I isoform delta, sequence (P48730 whole entry, canonical isoform): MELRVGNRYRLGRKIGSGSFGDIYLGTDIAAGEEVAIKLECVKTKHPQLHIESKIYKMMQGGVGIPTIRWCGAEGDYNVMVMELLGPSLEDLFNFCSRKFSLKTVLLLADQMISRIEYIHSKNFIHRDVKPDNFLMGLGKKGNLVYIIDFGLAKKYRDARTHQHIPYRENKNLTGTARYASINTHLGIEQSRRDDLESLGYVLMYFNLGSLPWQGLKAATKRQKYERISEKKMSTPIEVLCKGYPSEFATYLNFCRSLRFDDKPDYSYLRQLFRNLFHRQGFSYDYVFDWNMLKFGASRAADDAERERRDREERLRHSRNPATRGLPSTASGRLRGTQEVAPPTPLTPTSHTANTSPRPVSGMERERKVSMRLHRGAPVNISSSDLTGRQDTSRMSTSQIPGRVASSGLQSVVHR

[11] = biological target: Mitogen-activated protein kinase 3 (Homo sapiens, UniProt P27361); assay: Inhibition of ERK1 (unknown origin) by microfluidic mobility shift assay
Mitogen-activated protein kinase 3, sequence (P27361 whole entry): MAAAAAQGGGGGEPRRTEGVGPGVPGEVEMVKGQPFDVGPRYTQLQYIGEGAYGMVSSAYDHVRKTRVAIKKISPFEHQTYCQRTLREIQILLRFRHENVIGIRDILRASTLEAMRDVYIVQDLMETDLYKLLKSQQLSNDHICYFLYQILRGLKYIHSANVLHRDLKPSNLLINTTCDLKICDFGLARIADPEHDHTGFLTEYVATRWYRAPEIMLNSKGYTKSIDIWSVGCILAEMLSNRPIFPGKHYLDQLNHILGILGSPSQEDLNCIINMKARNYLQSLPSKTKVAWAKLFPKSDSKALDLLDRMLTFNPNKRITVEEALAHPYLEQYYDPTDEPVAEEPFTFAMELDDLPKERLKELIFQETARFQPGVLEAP

[12] = biological target: Mitogen-activated protein kinase 1 (Homo sapiens, UniProt P28482); assay: Inhibition of ERK2 (unknown origin) by microfluidic mobility shift assay
Mitogen-activated protein kinase 1, sequence (P28482 whole entry): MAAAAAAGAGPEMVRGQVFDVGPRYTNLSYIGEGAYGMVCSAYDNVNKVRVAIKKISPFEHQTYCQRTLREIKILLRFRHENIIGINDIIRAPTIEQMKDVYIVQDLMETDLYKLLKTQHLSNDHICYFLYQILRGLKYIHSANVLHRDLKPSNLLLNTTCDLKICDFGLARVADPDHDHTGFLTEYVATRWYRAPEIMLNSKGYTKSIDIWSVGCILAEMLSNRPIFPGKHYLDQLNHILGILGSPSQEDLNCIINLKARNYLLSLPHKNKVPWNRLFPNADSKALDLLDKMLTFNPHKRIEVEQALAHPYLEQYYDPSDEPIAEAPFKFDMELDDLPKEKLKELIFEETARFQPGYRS

[13] = biological target: Tyrosine-protein kinase Lck (Homo sapiens, UniProt P06239); assay: Inhibition of LCK (unknown origin) by microfluidic mobility shift assay
[14] = biological target: Serine/threonine-protein kinase D2 (Homo sapiens, UniProt Q9BZL6); assay: Inhibition of PKD2 (unknown origin) by microfluidic mobility shift assay
Serine/threonine-protein kinase D2, sequence (Q9BZL6 whole entry): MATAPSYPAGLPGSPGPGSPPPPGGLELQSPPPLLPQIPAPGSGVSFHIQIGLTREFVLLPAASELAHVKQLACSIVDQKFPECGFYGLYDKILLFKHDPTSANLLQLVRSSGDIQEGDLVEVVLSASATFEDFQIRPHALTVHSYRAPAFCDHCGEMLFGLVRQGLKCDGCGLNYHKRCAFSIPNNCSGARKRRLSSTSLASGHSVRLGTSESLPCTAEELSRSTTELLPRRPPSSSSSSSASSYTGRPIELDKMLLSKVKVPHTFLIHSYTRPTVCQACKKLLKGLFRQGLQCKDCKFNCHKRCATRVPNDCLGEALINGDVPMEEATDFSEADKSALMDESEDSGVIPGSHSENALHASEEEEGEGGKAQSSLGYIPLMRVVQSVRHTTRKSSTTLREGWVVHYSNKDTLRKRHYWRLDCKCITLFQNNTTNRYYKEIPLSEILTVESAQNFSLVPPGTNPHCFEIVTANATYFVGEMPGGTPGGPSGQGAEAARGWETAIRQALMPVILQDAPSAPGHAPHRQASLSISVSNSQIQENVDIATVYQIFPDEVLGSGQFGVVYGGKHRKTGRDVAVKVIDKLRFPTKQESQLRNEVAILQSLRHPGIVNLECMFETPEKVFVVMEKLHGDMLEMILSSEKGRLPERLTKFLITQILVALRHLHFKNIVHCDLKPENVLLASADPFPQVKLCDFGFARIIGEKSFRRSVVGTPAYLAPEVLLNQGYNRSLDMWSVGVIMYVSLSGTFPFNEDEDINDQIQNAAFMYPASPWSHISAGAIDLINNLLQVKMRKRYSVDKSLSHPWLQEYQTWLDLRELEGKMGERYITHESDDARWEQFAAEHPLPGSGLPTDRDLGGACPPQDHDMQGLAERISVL

[15] = biological target: Ribosomal protein S6 kinase alpha-5 (Homo sapiens, UniProt O75582); assay: Inhibition of MSK1 (unknown origin) by microfluidic mobility shift assay
Ribosomal protein S6 kinase alpha-5, sequence (O75582 whole entry): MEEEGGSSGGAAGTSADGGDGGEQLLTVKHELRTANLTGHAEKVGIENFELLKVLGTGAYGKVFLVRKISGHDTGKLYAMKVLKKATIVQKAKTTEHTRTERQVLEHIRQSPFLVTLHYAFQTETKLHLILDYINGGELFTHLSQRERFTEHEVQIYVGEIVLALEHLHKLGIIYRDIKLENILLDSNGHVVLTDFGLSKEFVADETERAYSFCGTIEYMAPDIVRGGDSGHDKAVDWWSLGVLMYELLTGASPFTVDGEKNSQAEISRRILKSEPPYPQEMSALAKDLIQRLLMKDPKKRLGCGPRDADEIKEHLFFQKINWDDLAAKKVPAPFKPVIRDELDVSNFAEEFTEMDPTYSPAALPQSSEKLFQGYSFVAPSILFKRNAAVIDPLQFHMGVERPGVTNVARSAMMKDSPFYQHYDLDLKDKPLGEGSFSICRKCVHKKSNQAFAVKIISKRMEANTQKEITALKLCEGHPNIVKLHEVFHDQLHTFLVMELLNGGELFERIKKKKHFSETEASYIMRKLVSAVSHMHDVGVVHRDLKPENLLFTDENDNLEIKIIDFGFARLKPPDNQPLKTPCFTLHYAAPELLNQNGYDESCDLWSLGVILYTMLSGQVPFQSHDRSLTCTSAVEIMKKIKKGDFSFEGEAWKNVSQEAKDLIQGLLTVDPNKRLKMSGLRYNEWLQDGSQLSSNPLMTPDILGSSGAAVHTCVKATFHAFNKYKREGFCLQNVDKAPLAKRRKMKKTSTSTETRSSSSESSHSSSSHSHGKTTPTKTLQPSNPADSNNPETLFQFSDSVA

[16] = Inhibition of MAPK (unknown origin) by microfluidic mobility shift assay; parameters: species or system Homo sapiens
[17] = biological target: MAP kinase-activated protein kinase 5 (Homo sapiens, UniProt Q8IW41); assay: Inhibition of PRAK (unknown origin) by microfluidic mobility shift assay
[18] = Inhibition of PKA (unknown origin) using LRRASLG as substrate after 1 hr by fluorescence assay; parameters: species or system Homo sapiens
[19] = biological target: Hepatocyte growth factor receptor (Homo sapiens, UniProt P08581); assay: Inhibition of MET (unknown origin) by microfluidic mobility shift assay
[20] = biological target: Protein kinase C zeta type (Homo sapiens, UniProt Q05513); assay: Inhibition of PKCzeta (unknown origin) by microfluidic mobility shift assay
[21] = biological target: T1, Serine/threonine-protein kinase Sgk2 (Homo sapiens) (UniProt Q9HBY8); assay: Inhibition of SGK2 (unknown origin) at 30 uM by microfluidic mobility shift assay relative to control
T1 sequence (whole entry): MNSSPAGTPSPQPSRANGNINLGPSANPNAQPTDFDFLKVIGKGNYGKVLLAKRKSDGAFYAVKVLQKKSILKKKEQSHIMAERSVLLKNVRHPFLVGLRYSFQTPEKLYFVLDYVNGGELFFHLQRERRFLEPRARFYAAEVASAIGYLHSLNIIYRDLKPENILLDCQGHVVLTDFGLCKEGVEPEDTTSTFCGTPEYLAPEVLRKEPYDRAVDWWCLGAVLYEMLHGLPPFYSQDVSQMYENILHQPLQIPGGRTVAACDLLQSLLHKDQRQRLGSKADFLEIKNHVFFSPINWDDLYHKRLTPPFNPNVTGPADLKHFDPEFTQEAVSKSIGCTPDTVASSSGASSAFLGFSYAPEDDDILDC
Procedure, shortened: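 Single-point screen against a 24-kinase panel in a commercial microfluidic assay format. Compounds were tested at 30 µM, with ATP at approximately the Km,[ATP] of each enzyme. H-89 was included on each assay plate as an internal control.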

Compound | inhibition [21] | pIC50 [1] | pIC50 [2] | pIC50 [3] | pIC50 [4] | pIC50 [6] | pIC50 [8] | pIC50 [9] | pIC50 [10] | pIC50 [11] | pIC50 [12] | pIC50 [13] | pIC50 [14] | pIC50 [15] | pIC50 [16] | pIC50 [17] | pIC50 [18] | also measured
c1nc(N2CCC3(CCCCN3)CC2)c2nc[nH]c2n1 | – | 3.86 | 4.85 | 4.18 | 3.82 | 3.75 | 3.90 | 3.80 | 3.62 | 4.22 | 4.33 | 3.95 | 4.34 | 5.28 | 3.99 | 3.65 | 6.00 | pIC50 [5]: 4.20; pIC50 [7]: 4.39
c1nc(N2CCC3(CCCNC3)CC2)c2nc[nH]c2n1 | – | 4.26 | 5.80 | 5.02 | 4.74 | 4.85 | 5.15 | 4.59 | 4.01 | 4.43 | 4.42 | 4.70 | 5.89 | 6.15 | 4.72 | 4.39 | 7.10 | pIC50 [19]: 3.74; pIC50 [20]: 4.13
O=S(=O)(c1cccc2cnccc12)N1CCCC2(CCCNC2)C1 (configuration not stated) | – | – | – | – | – | – | – | – | – | – | – | – | – | – | – | – | 5.44 | –

Further lines, with some results ahead:

inhibition [21] | Compound | pIC50 [1] | pIC50 [2] | pIC50 [3] | pIC50 [4] | pIC50 [6] | pIC50 [8] | pIC50 [9] | pIC50 [10] | pIC50 [11] | pIC50 [12] | pIC50 [13] | pIC50 [14] | pIC50 [15] | pIC50 [16] | pIC50 [17] | pIC50 [18] | also measured
47% | c1ccc(C2CCNC3(CCN(c4ncnc5[nH]cnc45)CC3)C2)cc1 (racemic) | – | – | – | – | – | – | – | – | – | – | – | – | – | – | – | 6.83 | –
59% | c1ccc(CC2CCNC3(CCN(c4ncnc5[nH]cnc45)CC3)C2)cc1 (racemic) | – | – | – | – | – | – | – | – | – | – | – | – | – | – | – | 7.51 | –
17% | c1ccc(CC2CCC3(CCN(c4ncnc5[nH]cnc45)CC3)NC2)cc1 (racemic) | – | – | – | – | – | – | – | – | – | – | – | – | – | – | – | – | –
